Screening results deposited in PubChem BioAssay by several laboratories.
UPR XBP1 act: activators of adaptive arm of unfolded protein response (XBP1); CHO-XBP1 luciferase reporter, IRE1-XBP1 UPR activation, luminescence; percent of tunicamycin response, DMSO as zero; actives 0.33% (n = 330,000); activation, % at 20 µM;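 active = versus positive control, 20 µM dose yields 30% or more activation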
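incubation = overnight seeding at 37 °C, 6 h compound treatment at 37 °C | assay system = CHO-XBP1 cells stably carrying IRE1-XBP1-driven luciferase reporter | input = 1000 cells per well | detection = luciferase luminescence | dosing = single point, 20 µM final compound, 1% DMSO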
697 NFkB inh: lowers PMA/ionomycin-induced NF-kB signal in 697 B cells; inhibition, % at 4 µM; actives 0.33% (n = 330,000); 697 B-cell NF-kB luciferase reporter, 16 h; in the data active = inhibition above about 35%
UPR CHOP act: apoptotic UPR (CHOP) activation; CHO-CHOP luciferase reporter, luminescence; percent of tunicamycin response over DMSO baseline; activation, % at 10 µM; actives 0.34% (n = 330,000);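 active = at 10 µM dose, activation of 40% or more, normalized to positive control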
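Material: CHO-CHOP cells, stable luciferase reporter of PERK-eIF2a-CHOP signalling; quantity: 500 reporter cells seeded per well; buffer or medium: F12 medium containing 10% fetal bovine serum; compound: one dose, 10 µM in 0.5% DMSO; incubation: 6 h compound treatment, 37 °C; measured by: Steady-Glo luciferase luminescence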
CHOP inh: CHOP inhibition in unfolded protein response; CHO-K1 CHOP-promoter luciferase, tunicamycin-induced, 15-18 h; actives 3.8% (n = 220,000); inhibition, % at 10 µM;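 active = compounds that reduced the stress-induced luciferase reporter signal by more than about 70% of percent inhibition, limit read from the data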
Jurkat NFkB inh: inhibitors of the PMA/ionomycin-induced NF-kB reporter in Jurkat cells; AID 435003; PMA/ionomycin-induced NF-kB luciferase reporter, luminescence; inhibition, % at 4 µM; actives 0.53% (n = 330,000); in the data active = inhibition above about 50%
697 NFkB conf: inhibitors of the PMA/ionomycin-induced NF-kB reporter in 697 B cells, retest | AID 449746 | 697 B-cell NF-kB luciferase, 16 h | shares compounds with 697 NFkB inh | inhibition, % at 4 µM | actives 35% (n = 2,000); in the data active = inhibition mostly above about 28%, no sharp cut-off; inactive = mostly below about 22%
Each line names hits and unclear results; the compound was inactive in the other large screens (follow-up assays come after a bar, where shown). The full list was thinned out, with hits kept by preference.

Nc1ccc(Sc2ccc([N+](=O)[O-])cc2)cc1	none
COc1ccc(NC(=O)c2cc(CC(C)C)nc3ccccc23)cc1	none (no result: CHOP inh) | 697 NFkB conf inactive
O=C(CSc1nc2c(c(=O)n1-c1ccc(Cl)cc1)SCC2)Nc1ccc2c(c1)OCCO2	none
CS(=O)(=O)c1ccc2nc(NC(=O)c3ccc(NS(=O)(=O)c4ccc(F)c(F)c4)cc3)sc2c1	none
CC(C)CN(C(=O)CN(C)CC(=O)Nc1ccccc1C#N)c1c(N)n(CC(C)C)c(=O)[nH]c1=O	none (no result: CHOP inh)
CCCc1cc(=O)[nH]c(SCC(=O)Nc2nc(-c3ccccc3)cs2)n1	none
COc1cccc(CN(C)C(=O)CSCC(=O)Nc2cc(C)on2)c1OC	none (no result: CHOP inh)
CC(=O)Nc1ccc(S(=O)(=O)N2CCC(c3nc4ccc(C)cc4[nH]3)CC2)cc1	697 NFkB inh 38 | 697 NFkB conf inactive
COc1ccc2sc(NC(=O)c3ccco3)nc2c1	none | 697 NFkB conf inactive
N#C/C(=C\c1ccc([N+](=O)[O-])cc1)c1ccccn1	none
COc1ccc(-c2noc(N3CCC(C(=O)Nc4ccc(OC)c(OC)c4)CC3)n2)cc1	697 NFkB inh 47 (no result: CHOP inh) | 697 NFkB conf 38
Cc1ccc2oc(-c3ccc(NC(=O)CC(C)C)cc3)nc2c1	none | 697 NFkB conf inactive
Cc1ccc(C(=O)Nc2ncc3c(Cl)cccc3n2)cc1	none | 697 NFkB conf inactive
COc1cc(-c2nc3ccccn3c2NCC2CCCO2)ccc1O (configuration not stated)	697 NFkB inh 36 | 697 NFkB conf inactive
O=C(NCCc1nnc2ccc(SCC(=O)N3CCCC3)nn12)c1ccc(F)cc1	none (no result: CHOP inh)
COc1ccccc1/C=C/C=N/Nc1cccc(C(=O)O)c1	none (no result: CHOP inh) | 697 NFkB conf inactive
O=C(NNc1ccc(Cl)nn1)c1ccc(Cl)cc1	none
NC(N)=N/N=C/c1ccccc1	none
COc1ccccc1C(CNC(=O)c1ccc(NS(=O)(=O)c2ccc3c(c2)OCCO3)cc1)N(C)C (configuration not stated)	none (no result: CHOP inh)
Cc1cccc(-c2nc(CSc3nc4c(c(=O)[nH]3)CCC4)c(C)o2)c1	697 NFkB inh 39 | 697 NFkB conf inactive
O=C(CSc1nnnn1-c1ccccc1)Nc1nsc(-c2ccccc2)n1	none
CCn1c(C)cs/c1=N\S(=O)(=O)c1ccccc1	none (no result: CHOP inh)
CCCN1C(=O)c2ccc(C(=O)Nc3ccc4c(c3)OCO4)cc2C1=O	697 NFkB inh 36 (no result: CHOP inh) | 697 NFkB conf inactive
Cc1ccc2oc(-c3ccc(NC(=O)c4cccnc4)cc3)nc2c1	none | 697 NFkB conf inactive
COc1ccc2cc3cc(C(=O)Nc4cc(OC)c(OC)c(OC)c4)oc3nc2c1	697 NFkB inh 37 | 697 NFkB conf inactive
COc1cc(-c2cc(-c3nnco3)c3ccccc3n2)cc(OC)c1OC	697 NFkB inh 41 | 697 NFkB conf inactive
Cc1ccc(N2C(=O)C3N=NN(CC(=O)N4N=C(c5ccccc5)CC4c4ccccc4)C3C2=O)cc1 (configuration not stated)	none
Cc1ccc(NC(=O)c2sc3ccccc3c2Cl)nc1	CHOP inh 94 | 697 NFkB conf inactive
COc1cc(-c2nc3n(n2)C(c2ccc(F)cc2)C2=C(CCCC2=O)N3)cc(OC)c1OC (configuration not stated)	697 NFkB inh 37 | 697 NFkB conf 33
CC(=O)CC1(OC(C)=O)C(=O)N(C)c2ccccc21 (configuration not stated)	none
O=C(NCCC1CCCCN1S(=O)(=O)c1ccc(Cl)cc1)C(=O)NCc1ccncc1 (configuration not stated)	697 NFkB inh 45 (no result: CHOP inh) | 697 NFkB conf 43
O=C1CCCc2[nH]c3cccc(/C(=C/c4ccccc4)c4ccccc4)c3c21	none (no result: CHOP inh)
Cc1cc(OCC(=O)Nc2ccc(CCO)cc2)c2c(C)c(C)c(=O)oc2c1	697 NFkB inh 36 (no result: CHOP inh) | 697 NFkB conf 40
CC(=O)/C(C#N)=C1\NC(=O)C(Cc2ccc(C)c(Cl)c2)S1 (configuration not stated)	none | 697 NFkB conf inactive
CC(Nc1ccc2ccccc2c1)C(=O)N/N=C/c1ccncc1 (configuration not stated)	none (no result: CHOP inh)
COc1ccccc1NC(=O)N1CCc2c([nH]c3ccccc23)C1C(F)(F)F (configuration not stated)	697 NFkB inh 35.2 | 697 NFkB conf inactive
CCOC(=O)C1=C(C)N=c2s/c(=C\c3ccc(C(=O)O)cc3)c(=O)n2C1c1ccc(F)cc1 (configuration not stated)	none (no result: CHOP inh)
CCOc1cc(/C=C2\CCC/C(=C\c3cc(Cl)c(O)c(OCC)c3)C2=O)cc(Cl)c1O	CHOP inh 92.8 | 697 NFkB conf inactive
COc1ccc(-c2cc3cc4c(cc3cn2)OCO4)cc1	none (no result: CHOP inh) | 697 NFkB conf inactive
CC1CCN(C(=O)c2ccc(N(C)S(C)(=O)=O)cc2)CC1	none
Cn1c(=O)c2c(ncn2CC2OCCO2)n(C)c1=O	none (no result: CHOP inh)
COC(=O)C1CCN(C(=O)c2oc3c(Cl)cc(C)cc3c2C)CC1	none (no result: CHOP inh) | 697 NFkB conf inactive
COc1cc(/C=N/NC(=O)c2cc(-c3cccc(OC(C)C)c3)nc3ccccc23)ccc1O	none (no result: CHOP inh) | 697 NFkB conf inactive
Cc1cccc(NC(=O)c2c(F)c(F)c(F)c(F)c2F)c1	none
c1ccc(-c2cn3c4c(sc3n2)CCCC4)cc1	none | 697 NFkB conf inactive
Cc1ccc(NC(=O)c2ccc3c(c2)OCCO3)cc1C	none (no result: CHOP inh) | 697 NFkB conf inactive
COc1cccc(OC)c1C(=O)Nc1cc(Cl)ccc1N1CCOCC1	697 NFkB inh 39 | 697 NFkB conf inactive
CCN(CC)S(=O)(=O)c1ccc(N2CCOCC2)c(NC(=O)c2[nH]c(C)c(C(C)=O)c2C)c1	697 NFkB inh 48.1 (no result: CHOP inh) | 697 NFkB conf 45.6
Cc1c(CCC(=O)N2CCC(C(=O)O)(c3ccccc3)CC2)c(=O)oc2cc3oc4c(c3cc12)CCCC4	697 NFkB inh 53 (no result: CHOP inh) | 697 NFkB conf 37
CCCc1cc(C(=O)N2CCN(c3ccc(C(F)(F)F)cn3)CC2)sc1C	none (no result: CHOP inh)
C/C(CC(=O)Nc1ccc(N(C)C)cc1)=N\NC(=O)c1ccc([N+](=O)[O-])cc1Cl	none
COc1ccc(Cc2nnc(-c3cccc(C)c3)o2)cc1OC	none
Cc1cc(C(=O)NC2CCCc3c2cnn3-c2cccc(C)c2C)no1 (configuration not stated)	none (no result: CHOP inh) | 697 NFkB conf inactive
CCN(C(=O)CN1C(=O)NC2(CCc3ccccc32)C1=O)C1CCCCC1 (configuration not stated)	697 NFkB inh 42 (no result: CHOP inh) | 697 NFkB conf inactive
CC1(C)Cc2c(cnn2-c2ccccc2)C(=O)/C1=N\NC(=O)c1ccncc1	none (no result: CHOP inh)
CC(C)(C)c1ccc(-n2ncc3c2CCCC3NC(=O)C2(C(N)=O)CC2)cc1 (configuration not stated)	697 NFkB inh 43 (no result: CHOP inh) | 697 NFkB conf 83
